Measurements taken from PMC2112435 (The Journal of Cell Biology, 1983).

Tests used:
[1] = tested on: polymorphonuclear leukocytes (PMNs); assay: 125I-BSA uptake and release of TCA-precipitable BSA by PMNs; format: cell-based, rabbit; conditions: for k2, rate constant of further processing / k3, rate constant of release of intact material / k3/k2 + k3 / Rate constant for depletion of Ap: Table I
Procedure, shortened: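 Rabbit PMNs in HBSS with 2.4 mg/ml HEPES, 3.3×10^6 cells/ml, settled 15 min at 23°C as a monolayer. Incubated 30 min at 37°C with ¹²⁵I-BSA (6.5 μCi/ml), 1% unlabeled BSA and 2×10^-8 M unlabeled FNLLP to stimulate pinocytosis. Washed 10 min at 4°C, then held in fresh HBSS at 37°C or 4°C for varied times. Medium assayed for TCA-precipitable counts. k3 (release) and k2 (digestion/storage) taken from a kinetic pinosome model.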

[2] = tested on: polymorphonuclear leukocytes (PMNs); assay: 3H-FNLLP peptide uptake and release by PMN monolayers; format: cell-based, rabbit
[3] = tested on: polymorphonuclear leukocytes (PMNs); conditions: chemotactic peptide taken up by PMNs; cited from earlier work
[4] = Table I line 2, 2 x 10-0 M/L as printed
[5] = Table I line 4, 2 X 10^-5 M/L as printed (second time)

Substance: BSA: bovine serum albumin (fatty-acid-free), iodinated by the chloramine-T method, pinocytic marker
- k2, rate constant of further processing ([1]; BSA 1.5 X 101 cpm/L as printed): 0.080 min⁻¹
- k3, rate constant of release of intact material ([1]; BSA 1.5 X 101 cpm/L as printed): 0,103 min-1
- k3/k2 + k3 ([1]; BSA 1.5 X 101 cpm/L as printed): 0.56
- k2, rate constant of further processing ([1]; BSA 3.7 X 109 cpm/L): 0,076 min-1
- k3, rate constant of release of intact material ([1]; BSA 3.7 X 109 cpm/L): 0.108 min⁻¹
- k3/k2 + k3 ([1]; BSA 3.7 X 109 cpm/L): 0.59
- Rate constant for depletion of Ap ([1]; BSA concentration 1.5 X 101 cpm/L as printed): 0.182 min⁻¹
- Rate constant for depletion of Ap ([1]; BSA concentration 3.7 X 109 cpm/L): 0.182 min⁻¹
- rate constant of release of TCA-precipitable BSA ([1]; as Fig. 4, release at 37C): 0.182 min⁻¹
- half-life of release of intact material ([1]; uptake primarily via bulk-fluid-phase): ~4 min

Substance: N-formyinorleucylleucylphenylalanme [FNLLP]
- rate constant of filling the reversible pinocytic pool ([2]; 2 x 10^-8 M 3H-FNLLP, 37C (Fig. 10)): 0.165 min⁻¹
- k2, rate constant of further processing (digestion or storage) ([2]; Table I line 1, 2 X 10^-5 M/L): 0.097 min⁻¹
- k3, rate constant of release of intact peptide ([2]; Table I line 1, 2 X 10^-5 M/L): 0.101 min⁻¹
- k3/k2 + k3 ([2]; Table I line 1, 2 X 10^-5 M/L): 0.51
- k3, rate constant of release of intact peptide [2, 4]: 0.095 min⁻¹
- k3/k2 + k3 [2, 4]: 0.50
- k2, rate constant of further processing (digestion or storage) ([2]; Table I line 3, 2 X 10^-7 M/L): 0.117 min⁻¹
- k3, rate constant of release of intact peptide ([2]; Table I line 3, 2 X 10^-7 M/L): 0.081 min⁻¹
- k3/k2 + k3 ([2]; Table I line 3, 2 X 10^-7 M/L): 0.41
- k2, rate constant of further processing (digestion or storage) [2, 5]: 0.131 min⁻¹
- k3, rate constant of release of intact peptide [2, 5]: 0.067 min⁻¹
- k3/k2 + k3 [2, 5]: 0.34
- k2, rate constant of further processing (digestion or storage) ([2]; Table I line 5, 2 X 10^-9 M/L): 0,128 min-1
- k3, rate constant of release of intact peptide ([2]; Table I line 5, 2 X 10^-9 M/L): 0,070 min-1
- k3/k2 + k3 ([2]; Table I line 5, 2 X 10^-9 M/L): 0.35
- probability that pinocytosed material will be released intact, ratio k3/(k2 + k3) ([2]; estimate from Table I): approximately 0.5
- t1/2 of release of accumulated peptide as intact peptide ([2]; inhibitor cocktail (5 mM 2-deoxy-D-glucose, 1 mM sodium fluoride, 0.3 M sucrose, glucose-free HBSS), 37C, 2 x 10^-8 M 3H-FNLLP): 4 min
- time at which the amount of peptide accumulated reaches a plateau ([2]; inhibitor cocktail, 2 x 10^-8 M 3H-FNLLP, 37C (Fig. 5)): ~ 15 min
- rate constant of release of intact peptide ([2]; inhibitor cocktail, 37C, 2 x 10^-8 M 3H-FNLLP): 0.173 min⁻¹
- t1/2 of release as digested peptide [3]: 23 min
